From ChEMBL document CHEMBL5335784, “Discovery of a novel 1,3,4-oxadiazol-2-one-based NLRP3 inhibitor as a pharmacological agent to mitigate cardiac and metabolic complications in an experimental model of diet-induced metaflammation” (Eur J Med Chem, 2023)

Tests used:
[1] = Cytotoxicity against human THP-1 cells assessed as reduction in cell viability measured after 72 hr by MTT assay; format: toxicity, cell-based; conditions: read-out: TC50
Outline: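 Undifferentiated THP-1 cells exposed to 0.1–100 μM compound for 72 h. Viability read by MTT reduction at 570 nm. TC50 from concentration–response; three experiments.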

[2] = Metabolic stability of the compound in human THP-1 cells at 100 uM measured after 24 hrs by RP-HPLC analysis; format: ADME, cell-based; conditions: thp-1, 24 h
Outline: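 Lysate from PMA-differentiated THP-1 cells (RIPA buffer) at 37 °C with compound at 100 μM, added from 10 mM DMSO stock. Aliquots deproteinized with CH3CN/0.1% TFA, centrifuged, filtered and quantified by RP-HPLC at 226/254 nm against external standards. Pseudo-first-order t1/2 from exponential decay fit; three independent experiments.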

[3] = n-Octanol/water distribution coefficient, log D of the compound at pH 7.4 measured after 4 hrs by shake flask method; format: physicochemical
Outline: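 Shake-flask at room temperature between n-octanol and 50 mM phosphate buffer pH 7.4, ionic strength 0.15 M KCl. Phases were pre-saturated by 4 h shaking. Compound at about 0.1 mg/ml in buffer, shaken about 20 min with n-octanol, then centrifuged at 10000 rpm for 10 min.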

[4] = Stability of the compound in PBS at 100 uM at pH 7.4 measured after 24 hrs by RP-HPLC analysis; format: physicochemical; conditions: buffer, pH 7.4, 24 h
Outline: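 Compound added from 10 mM DMSO stock to 50 mM PBS pH 7.4 at 37 °C. Sampled at intervals over 48 h and analysed by RP-HPLC with UV detection at 226/254 nm against calibration standards.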

[5] = Metabolic stability of the compound in human serum at 100 uM measured after 24 hrs by RP-HPLC analysis; format: ADME, cell-free
Outline: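 Human male AB serum at 37 °C with compound at 100 μM (from 10 mM DMSO stock), sampled over 24 h. Aliquots deproteinized with CH3CN/0.1% TFA, centrifuged, filtered and analysed by RP-HPLC (phenyl column, 226/254 nm) with calibration 1-100 μM. Pseudo-first-order t1/2 from exponential decay fit.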

Row | SMILES | CC50 at 72 h [1] [µM] | further results
1 | O=C(O)c1ccc(-c2nc(Cc3cccc(C(F)(F)F)c3)no2)cc1 | 27.3 | 
2 | CCOC(=O)c1ccc(Cn2nc(Cc3ccccc3Cl)oc2=O)cc1 | > 100 | 
3 | COC(=O)c1ccc(-c2noc(Cc3ccccc3Cl)n2)cc1 | > 100 | 
4 | CC(C)c1cc(Cl)cc(C(C)C)c1NC(=O)NS(=O)(=O)c1cc(C(C)(C)O)co1 | 92.5 | 
5 | CCOC(=O)CN(C)c1nnc(NC(=O)c2ccccc2Cl)s1 | 96.1 | 
6 | O=C(O)Cn1nc(Cc2ccccc2Cl)oc1=O | 94.6 | Stability [2]: Stable; logD at 4 h [3]: -1.66; Stability [4]: Stable; Stability [5]: Stable
7 | CCOC(=O)C1CCCN(c2nnc(NC(=O)c3ccccc3Cl)s2)C1 (centres undefined) | 79.7 | 
8 | CC(C)(C)OC(=O)Cn1nc(Cc2ccccc2Cl)oc1=O | 98.9 | logD at 4 h [3]: 3.1
9 | O=c1oc(Cc2ccccc2Cl)nn1Cc1nn[nH]n1 | > 100 | logD at 4 h [3]: -1.09
10 | COc1ccc(Cn2nc(Cc3ccccc3Cl)oc2=O)cc1 | 64.8 | 
11 | COC(=O)c1ccc(-c2nc(Cc3cccc(C(F)(F)F)c3)no2)cc1 | > 100 | 
12 | COC(=O)c1ccc(-c2noc(Cc3cccc(C(F)(F)F)c3)n2)cc1 | 94.5 | 
13 | CCOC(=O)CN(Cc1ccccc1)c1nnc(NC(=O)c2ccccc2Cl)s1 | 91.6 | 
